This is an account of results in ChEMBL document CHEMBL1124186, “Synthesis and evaluation of tylosin-related macrolides modified at the aldehyde function: a new series of orally effective antibiotics” (1988).

≈ marks a conversion by molar mass, not a printed value.

For one assay, the system named is Streptococcus pneumoniae. Kind of assay: In vitro antimicrobial activity against Streptococcus pneumoniae. It counts as functional.
The test system of assay [1] is Mus musculus. The assay is described as follows: Peripheral plasma levels in mice after oral administration of 50 mg/kg dose for 0.5 hr. It counts as functional, organism-based. More on the design: dose 50 mg/kg. An outline of the steps: (§1)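 Mice were given the compound orally and sampled for peripheral plasma at each time point. Plasma was assayed microbiologically against Micrococcus luteus seeded in Antibiotic Medium 1. Inhibition zone sizes were read, and concentrations were calculated from each compound's own standard curve. Each value is the mean of five mice per time point.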

Another assay has as its system Haemophilus influenzae. Kind of assay: In vitro antimicrobial activity against Haemophilus influenzae. Format: functional.
For assay [2], the system named is Streptococcus pyogenes. The assay is described as follows: In vitro antimicrobial activity against Streptococcus pyogenes C203. It counts as functional.
The subject of a further assay is Enterococcus faecium. The assay is described as follows: In vitro antimicrobial activity against Streptococcus faecium X66. Format: functional, streptococcus fae-cium.
The subject of assay [3] is Rattus norvegicus. The assay is described as follows: Peripheral plasma levels in rats after oral administration of 100 mg/kg dose for 1 hr. It counts as functional, organism-based. The arrangement: dose 100 mg/kg. In short, it runs like this: (§2)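 Rats received 100 mg/kg orally and were sampled for peripheral plasma. Concentrations were measured by Micrococcus luteus agar-diffusion microbiological assay in Antibiotic Medium 1, with zone sizes converted using the standard curve for the appropriate compound. Each value is the average of three rats per time point.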

The subject of assay [4] is Rattus norvegicus. The assay is described as follows: Peripheral plasma levels in rats after oral administration of 100 mg/kg dose for 0.5 hr. It counts as functional, organism-based. More on the design: dose 100 mg/kg. An outline of the steps:
as §2

The subject of assay [5] is Mus musculus. Kind of assay: Peripheral plasma levels in mice after oral administration of 100 mg/kg dose for 1 hr. The arrangement: dose 100 mg/kg. It counts as functional, organism-based. An outline of the steps: as §1
Assay [6] concerns Mus musculus. Kind of assay: Peripheral plasma levels in mice after oral administration of 50 mg/kg dose for 1 hr. Format: functional, organism-based. More on the design: dose 50 mg/kg. An outline of the steps: as §1
For assay [7], the system named is Mus musculus. Kind of assay: Peripheral plasma levels in mice after oral administration of 50 mg/kg dose for 2 hr. Format: functional, organism-based. The arrangement: dose 50 mg/kg. In short, it runs like this: as §1
Assay [8] relates to Streptococcus pyogenes. The assay is described as follows: In vivo effective dose against experimental infections in rodent caused by Streptococcus pyogenes C203 when administered orally. Format: functional. Conditions: po.
In assay [9] the test system is Mus musculus. The assay is described as follows: Peripheral plasma levels in mice after oral administration of 50 mg/kg dose for 0.25 hr. The arrangement: dose 50 mg/kg. It counts as functional, organism-based. An outline of the steps:
as §1

Assay [10] concerns Rattus norvegicus. The assay is described as follows: Peripheral plasma levels in rats after oral administration of 100 mg/kg dose for 0.25 hr. It counts as functional, organism-based. The arrangement: dose 100 mg/kg. An outline of the steps:
as §2

Assay [11] deals with Rattus norvegicus. The assay is described as follows: Peripheral plasma levels in rats after oral administration of 100 mg/kg dose for 4 hr. It counts as functional, organism-based. The arrangement: dose 100 mg/kg. An outline of the steps:
as §2

Assay [12] deals with Streptococcus pyogenes. Kind of assay: In vivo effective dose against experimental infections in rodent caused by Streptococcus pyogenes C203 when administered sc. Format: functional.
Assay [13] relates to Rattus norvegicus. Kind of assay: Peripheral plasma levels in rats after oral administration of 100 mg/kg dose for 2 hr. Format: functional, organism-based. The arrangement: dose 100 mg/kg. In short, it runs like this:
as §2

In another assay the test system is Staphylococcus aureus. Kind of assay: In vitro antimicrobial activity against Staphylococcus aureus X1. It counts as functional.
Assay [14] relates to Staphylococcus epidermidis. Kind of assay: In vitro antimicrobial activity against Staphylococcus epidermidis EPI1. Format: functional.
Assay [15] has as its system Mus musculus. Kind of assay: Peripheral plasma levels in mice after oral administration of 100 mg/kg dose for 0.25 hr. More on the design: dose 100 mg/kg. Format: functional, organism-based. In short, it runs like this: as §1
Assay [16] deals with Mus musculus. The assay is described as follows: Peripheral plasma levels in mice after oral administration of 100 mg/kg dose for 0.5 hr. It counts as functional, organism-based. More on the design: dose 100 mg/kg. An outline of the steps: as §1

As a reminder, the ED50 is the dose at which the effect has come halfway, by size or by number of responders. A high value points to a need for a large dose.

`CC[C@H]1OC(=O)C[C@@H](O)[C@H](C)[C@@H](O[C@@H]2O[C@H](C)[C@@H](O[C@H]3C[C@@](C)(O)[C@@H](O)[C@H](C)O3)[C@H](N(C)C)[C@H]2O)[C@@H](CCN2C(=O)c3ccccc3C2=O)C[C@@H](C)C(=O)/C=C/C(C)=C/[C@@H]1CO[C@@H]1O[C@H](C)[C@@H](O)[C@@H](OC)[C@H]1OC`: the MIC in the assay with Streptococcus pneumoniae was 32 µg/mL (≈ 30.6 µM); against Haemophilus influenzae, above 128 µg/mL; with Streptococcus pyogenes [2], 2 µg/mL (≈ 1.91 µM); in the assay with Enterococcus faecium, above 128 µg/mL; with Staphylococcus aureus it was 1 µg/mL (≈ 0.955 µM); in assay [14] it was 1 µg/mL (≈ 0.955 µM). Besides, the Concentration with Mus musculus [1] turned out to be 2.2 µg/mL; in the assay on Rattus norvegicus [3] it was 2.1 µg/mL; with Rattus norvegicus [4], 1.6 µg/mL; in the assay with Mus musculus [5], 6.9 µg/mL; with Mus musculus [6] it was 1.6 µg/mL; with Mus musculus [7], 1.3 µg/mL. For the same compound, the Concentration with Mus musculus [9] is 2.4 µg/mL; with Rattus norvegicus [10], 0.5 µg/mL; with Rattus norvegicus [11], 1.4 µg/mL; in the assay with Rattus norvegicus [13], 1.4 µg/mL; in the assay with Mus musculus [15], 13.1 µg/mL; in the assay with Mus musculus [16], 6 µg/mL. Besides, the ED50 in the assay with Streptococcus pyogenes [8] is 23 mg/kg; with Streptococcus pyogenes [12], above 6.3 mg/kg.
`CC[C@H]1OC(=O)C[C@@H](O)[C@H](C)[C@@H](O[C@@H]2O[C@H](C)[C@@H](O)[C@H](N(C)C)[C@H]2O)[C@@H](CCSc2ccccc2)C[C@@H](C)C(=O)/C=C/C(C)=C/[C@@H]1CO[C@@H]1O[C@H](C)[C@@H](O)[C@@H](OC)[C@H]1OC`: the MIC turned out to be 2 µg/mL (≈ 2.31 µM) with Streptococcus pneumoniae; 0.25 µg/mL (≈ 0.289 µM) against Streptococcus pyogenes [2]; 8 µg/mL (≈ 9.24 µM) in the assay with Enterococcus faecium; 0.25 µg/mL (≈ 0.289 µM) against Staphylococcus aureus; 0.25 µg/mL (≈ 0.289 µM) in assay [14]. Further, the Concentration with Rattus norvegicus [3] is 2.5 µg/mL; with Rattus norvegicus [4] it was 1.3 µg/mL; with Rattus norvegicus [10], 0.5 µg/mL; with Rattus norvegicus [11] it was 4.2 µg/mL; in the assay with Rattus norvegicus [13], 2.9 µg/mL. For the same compound, the median effective dose (ED50) in the assay with Streptococcus pyogenes [12] stood at 10 mg/kg.
